Key:
[1] = target: T1, ATP-dependent translocase ABCB1 (Homo sapiens, UniProt P08183); assay: Inhibition of P-gp ATPase activity in […] DC-3F/ADX cells assessed as increase in basal activity measured by NADH level at 0.5 uM by spectrophotometric method; assay type: cell-based; set-up: scale not given: the % may be the effect or the level left; conditions: Chinese hamster
Summary of the method: (§1)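 P-gp basal MgATP hydrolysis in vesicle suspension, monitored continuously by spectrophotometry. ADP formation is coupled through phosphoenolpyruvate→pyruvate→lactate with NADH→NAD+ conversion, read as NADH absorbance at 340 nm in a 96-well plate. Compound stocks of 0.5, 5 and 50 µM give final well concentrations of 0.05, 0.5 and 5 µM. Run in triplicate.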

[2] = Lipophilicity, log P of the compound; assay type: physicochemical; conditions: octanol/water
[3] = target: T1, ATP-dependent translocase ABCB1; assay: Inhibition of P-gp ATPase activity in […] DC-3F/ADX cells assessed as increase in basal activity measured by NADH level at 0.05 uM by spectrophotometric method; assay type: cell-based; set-up: scale not given: the % may be the effect or the level left; conditions: Chinese hamster; summary of the method: as §1
[4] = target: T1, ATP-dependent translocase ABCB1; assay: Inhibition of P-gp ATPase activity in […] DC-3F/ADX cells assessed as increase in basal activity measured by NADH level at 5 uM by spectrophotometric method; assay type: cell-based; set-up: scale not given: the % may be the effect or the level left; conditions: Chinese hamster; summary of the method: as §1

T1 sequence (P08183 whole entry): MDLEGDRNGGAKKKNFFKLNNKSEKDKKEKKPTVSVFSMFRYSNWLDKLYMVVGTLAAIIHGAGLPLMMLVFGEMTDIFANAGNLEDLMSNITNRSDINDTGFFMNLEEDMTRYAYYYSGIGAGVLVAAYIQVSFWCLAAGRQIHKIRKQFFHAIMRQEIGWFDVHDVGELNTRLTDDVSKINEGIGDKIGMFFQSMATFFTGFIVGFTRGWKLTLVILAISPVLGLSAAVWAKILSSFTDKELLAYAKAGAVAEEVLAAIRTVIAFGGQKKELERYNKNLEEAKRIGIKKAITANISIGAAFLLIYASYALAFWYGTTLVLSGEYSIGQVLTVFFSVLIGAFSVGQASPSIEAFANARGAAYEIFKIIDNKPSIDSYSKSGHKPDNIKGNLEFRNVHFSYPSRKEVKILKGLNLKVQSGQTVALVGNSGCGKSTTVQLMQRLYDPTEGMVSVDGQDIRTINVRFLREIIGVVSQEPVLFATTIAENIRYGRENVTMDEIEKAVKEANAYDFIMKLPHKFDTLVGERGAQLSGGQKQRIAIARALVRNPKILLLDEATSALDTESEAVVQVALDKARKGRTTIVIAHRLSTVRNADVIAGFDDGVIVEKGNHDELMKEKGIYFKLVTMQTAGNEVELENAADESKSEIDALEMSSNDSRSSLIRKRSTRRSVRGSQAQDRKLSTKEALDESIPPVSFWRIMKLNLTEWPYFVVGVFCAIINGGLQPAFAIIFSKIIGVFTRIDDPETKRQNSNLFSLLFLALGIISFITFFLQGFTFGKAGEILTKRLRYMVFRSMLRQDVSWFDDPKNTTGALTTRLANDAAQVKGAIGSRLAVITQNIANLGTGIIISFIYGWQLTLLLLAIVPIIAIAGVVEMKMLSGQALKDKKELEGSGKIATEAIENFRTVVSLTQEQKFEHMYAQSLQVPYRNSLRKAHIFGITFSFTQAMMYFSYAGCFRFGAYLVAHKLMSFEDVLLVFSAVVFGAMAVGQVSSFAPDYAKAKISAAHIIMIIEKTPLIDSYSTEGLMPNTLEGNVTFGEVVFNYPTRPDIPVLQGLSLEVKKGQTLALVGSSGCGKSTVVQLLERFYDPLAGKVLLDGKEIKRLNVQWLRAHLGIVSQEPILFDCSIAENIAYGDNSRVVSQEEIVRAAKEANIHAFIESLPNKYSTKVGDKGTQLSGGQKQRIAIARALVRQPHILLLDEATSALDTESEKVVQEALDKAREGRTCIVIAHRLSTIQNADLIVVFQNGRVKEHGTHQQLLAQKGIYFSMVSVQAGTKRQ

SMILES | Activity [1] | logP [2] | Activity [3] | Activity [4]
O=c1c2ccccc2n(CC(O)CN2CCCC2)c2ccccc12 (configuration not stated) | 34% | 1.73 | 31% | 38%
O=c1c2ccccc2n(CC(O)CN2CCCCC2)c2ccccc12 (configuration not stated) | 40% | 2.14 | 33% | 44%
O=c1c2ccccc2n(CC(O)CN2CCC(N3CCCCC3)CC2)c2ccccc12 (configuration not stated) | 32% | 2.56 | 25% | 31%
CCN(CC)CC(O)Cn1c2ccccc2c(=O)c2ccccc21 (configuration not stated) | 32% | 1.98 | 29% | 36%
CC(C)N(CC(O)Cn1c2ccccc2c(=O)c2ccccc21)C(C)C (configuration not stated) | 21% | 2.58 | 18% | 28%
O=c1c2ccccc2n(CC(O)CN2CCOCC2)c2ccccc12 (configuration not stated) | 27% | 1.08 | 24% | 30%
CC(=O)[C@H]1CC[C@H]2[C@@H]3CCC4=CC(=O)CC[C@]4(C)[C@H]3CC[C@]12C [PROGESTERONE] | 30% |  |  | 34%
CCCNCC(O)COc1ccccc1C(=O)CCc1ccccc1 (configuration not stated) [PROPAFENONE] | 31% |  |  | 40%
COc1ccc(CCN(C)CCCC(C#N)(c2ccc(OC)c(OC)c2)C(C)C)cc1OC (configuration not stated) [VERAPAMIL] | 30% |  |  | 33%
CC[C@]1(O)C[C@@H]2CN(CCc3c([nH]c4ccccc34)[C@@](C(=O)OC)(c3cc4c(cc3OC)N(C)[C@H]3[C@@](O)(C(=O)OC)[C@H](OC(C)=O)[C@]5(CC)C=CCN6CC[C@]43[C@@H]65)C2)C1 [VINBLASTINE] | 31% |  |  | 35%

From ChEMBL document CHEMBL1152787, “Search for MDR modulators: design, syntheses and evaluations of N-substituted acridones for interactions with p-glycoprotein and Mg2+” (Bioorg Med Chem, 2009)
